According to ChEMBL document CHEMBL1131033, “Selective endothelin A receptor antagonists. 4. Discovery and structure-activity relationships of stilbene acid and alcohol derivatives” (J Med Chem, 1998):

molecular target: T1, Endothelin-1 receptor (Rattus norvegicus, UniProt P26684); experiment: Concentration required to inhibit 50% Et-1 binding to endothelin A receptor in rat A-10 cells.; type: cell-based, A10; settings: not given
T1 sequence (P26684 whole entry): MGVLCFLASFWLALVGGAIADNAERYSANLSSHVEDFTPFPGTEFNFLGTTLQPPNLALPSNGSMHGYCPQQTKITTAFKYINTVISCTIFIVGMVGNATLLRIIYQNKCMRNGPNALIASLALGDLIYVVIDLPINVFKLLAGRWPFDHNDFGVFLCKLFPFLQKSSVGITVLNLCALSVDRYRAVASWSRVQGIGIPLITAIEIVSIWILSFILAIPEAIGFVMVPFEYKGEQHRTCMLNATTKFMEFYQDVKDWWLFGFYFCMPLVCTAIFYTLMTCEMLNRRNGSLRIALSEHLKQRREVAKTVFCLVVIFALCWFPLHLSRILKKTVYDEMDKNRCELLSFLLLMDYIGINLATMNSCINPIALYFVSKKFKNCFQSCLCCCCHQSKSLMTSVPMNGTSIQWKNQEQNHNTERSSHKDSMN
How it was run: (§1)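 Rat aortic smooth muscle A10 cells grown to confluence in DMEM with 10% FBS, harvested, and frozen. Nonspecific binding defined with 500 nM unlabeled ET-1. Bound ligand separated by vacuum filtration and gamma-counted. IC50 from curve fitting, usually in duplicate.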

| IC50 [µM] | Compound |
| --- | --- |
| 0.5 | O=C(O)/C(=C/c1cc(OCc2ccsc2)ccc1[N+](=O)[O-])c1ccccc1 |
| 2 | O=C(O)/C(=C/c1cc(OCc2ccsc2)ccc1[N+](=O)[O-])c1c(F)cccc1Cl |
| 1.1 | COc1cccc(/C(=C\c2cc(OCc3ccsc3)ccc2C#N)C(=O)O)c1 |
| 0.3 | Cc1ccccc1/C(=C\c1cc(OCc2ccsc2)ccc1C#N)C(=O)O |
| 0.7 | O=C(O)/C(=C/c1cc(OCc2ccsc2)ccc1Br)c1ccccc1 |
| 0.2 | N#Cc1ccc(OCc2ccsc2)cc1/C=C(/C(=O)O)c1ccccc1Cl |
| 0.4 | O=[N+]([O-])c1ccc(OCc2ccsc2)cc1/C=C(/CO)c1ccccc1Cl |
| 0.6 | O=C(O)/C(=C/c1cc(OCc2ccsc2)ccc1[N+](=O)[O-])c1ccccc1F |
| 2.1 | OC/C(=C/c1cc(OCc2ccsc2)ccc1Br)c1ccccc1 |
| 1.3 | O=C(O)/C(=C/c1cc(OCc2ccsc2)ccc1[N+](=O)[O-])c1ccccc1Cl |

Continued, compound first:

| Compound | IC50 [µM] |
| --- | --- |
| O=C(O)/C(=C/c1cccc(OCc2ccccc2)c1)c1ccccc1 | 6 |
| N#Cc1ccc(OCc2ccsc2)cc1/C=C(/CCC(=O)O)c1ccccc1 | 0.7 |
| N#Cc1ccc(OCc2ccc3c(c2)OCO3)cc1/C=C(/C(=O)O)c1ccccc1 | 1.3 |
| O=C(O)CCC(Oc1cccc(OCc2ccccc2)c1)c1ccccc1 (stereo not given) | 2 |
| N#Cc1ccc(OCc2ccsc2)cc1/C=C(/CO)c1ccccc1 | 0.8 |
| O=C(O)CC/C(=C/c1cccc(OCc2ccccc2)c1)c1ccccc1 | 5.3 |
| O=C(O)/C(=C/c1cc(OCc2ccccc2)ccc1[N+](=O)[O-])c1ccccc1 | 0.6 |
| N#Cc1ccc(OCc2ccsc2)cc1/C=C(/C(=O)O)c1ccc2c(c1)OCO2 | 0.2 |
| N#Cc1ccc(OCc2cccnc2)cc1/C=C(/C(=O)O)c1ccccc1 | 0.15 |
| O=[N+]([O-])c1ccc(OCc2ccsc2)cc1/C=C(/CO)c1ccccc1 | 1.4 |
| Cc1ccccc1/C(=C\c1cc(OCc2ccsc2)ccc1C#N)CO | 0.3 |

molecular target: T2, Endothelin-1 receptor (Rattus norvegicus) (UniProt P26684); experiment: Concentration required to inhibit 50% Et-1 binding to Endothelin A receptor in rat A-10 cells.; type: cell-based; design: concentration or dose not given beside the values; settings: A10; concentration not given here; how it was run: as §1
T2 sequence (whole entry): T1 sequence (P26684 whole entry)

| Compound | inhibition [%] |
| --- | --- |
| COc1ccc(C#N)c(/C=C(/C(=O)O)c2ccccc2)c1 | < 20 |
| COc1ccc(/C(=C\c2cc(OCc3ccsc3)ccc2C#N)C(=O)O)cc1 | < 20 |
| Nc1ccc(OCc2ccsc2)cc1/C=C(/C(=O)O)c1ccccc1F | < 20 |
| COC/C(=C/c1cc(OCc2ccsc2)ccc1C#N)c1ccccc1C | < 20 |
